High-throughput results deposited in PubChem BioAssay by The Scripps Research Institute Molecular Screening Center.
HTRA1 inhibitor – HTRA1 serine protease inhibitors, primary screen, biochemical, fluorescence polarization, HTS | Q92743 | recombinant HTRA1, FP-rhodamine activity-based probe | inhibition, % at 5.96 µM | 340,000 compounds, 0.5% hits | AID 504803, 2011; in the data active = inhibition above about 36%;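 note: 0% = enzyme with DMSO and 100% = wells lacking enzyme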
mABHD4 FP – ABHD4 inhibitors, primary screen, biochemical, fluorescence polarization, mouse | (Lyso)-N-acylphosphatidylethanolamine lipase (Mus musculus), Q8VD66 | purified mABHD4, FP-Rh probe fluorescence polarization | inhibition, % at 8.92 µM | 370,000 compounds, 0.54% hits | AID 720543, 2013;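 active = inhibition exceeding the mean over every tested compound plus 3 SD, cut at about 30% in these data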;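 note: 0% = plate median of compound wells and 100% = S159A mutant with DMSO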
Target sequence (Q8VD66 whole entry, looked up): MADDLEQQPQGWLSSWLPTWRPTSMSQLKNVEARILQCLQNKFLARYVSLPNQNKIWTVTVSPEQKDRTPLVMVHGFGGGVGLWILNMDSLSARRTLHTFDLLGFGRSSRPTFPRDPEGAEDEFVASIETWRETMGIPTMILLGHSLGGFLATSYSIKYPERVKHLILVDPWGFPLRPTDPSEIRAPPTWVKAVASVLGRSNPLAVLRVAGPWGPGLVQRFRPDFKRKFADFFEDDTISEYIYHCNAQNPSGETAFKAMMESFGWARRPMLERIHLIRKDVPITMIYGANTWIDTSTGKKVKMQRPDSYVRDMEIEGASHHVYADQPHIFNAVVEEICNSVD
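Assay system: mouse ABHD4 enzyme, wild type / Also added: fluorescent activity-based probe FP-Rh / Doses: single nominal dose of 8.92 µM, 0.89% DMSO final / Timing: 45 min compound pre-incubation plus 60 min probe step, 25 °C / Signal: FP readout, ex 525 nm / em 598 nm / Control set: S159A mutant/DMSO as 100%, compound-well median as 0%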
rCAG RNA binder – binders of r(CAG) RNA repeats, primary screen, biochemical, fluorescence; inhibition, % at 3 µM; 370,000 compounds, 1.3% hits; AID 651821, 2012; r(CAG) RNA repeat, TO-PRO-1 dye displacement fluorescence;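 active = inhibition above the plate cutoff, the mean of all test compounds on that plate plus 3 SD, cut at about 35% in these data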;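 note: 0% = DMSO alone and 100% = 100 µM mitoxantrone as full dye displacement; higher means more dye released from RNA so lower well fluorescence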
SIAE primary – human SIAE inhibitors, primary screen, biochemical, fluorescence polarization, FP-Rh probe, 1536-well HTS | inhibition, % at 9.66 µM | Sialate O-acetylesterase (Homo sapiens), Q9HAT2 | 370,000 compounds, 0.69% hits | SIAE FP-Rh probe binding;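 active = inhibition above a cutoff: mean of compounds within the control limits plus 3 SD of those, cut at about 17% in these data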;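 note: 0% = plate median of compound wells and 100% = probe without SIAE protein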
PRMT1 FP inh – PRMT1 methyltransferase inhibitors, primary screen, biochemical, fluorescence polarization. Protein arginine N-methyltransferase 1 (Homo sapiens), Q99873. recombinant PRMT1, activity-based probe fluorescence polarization. AID 652257, 2013. inhibition, % at 2.79 µM. 370,000 compounds, 1.3% hits;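 active = inhibition above about 21% made by adding two undisclosed values, limit read from the data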
Target sequence (Q99873 whole entry, looked up): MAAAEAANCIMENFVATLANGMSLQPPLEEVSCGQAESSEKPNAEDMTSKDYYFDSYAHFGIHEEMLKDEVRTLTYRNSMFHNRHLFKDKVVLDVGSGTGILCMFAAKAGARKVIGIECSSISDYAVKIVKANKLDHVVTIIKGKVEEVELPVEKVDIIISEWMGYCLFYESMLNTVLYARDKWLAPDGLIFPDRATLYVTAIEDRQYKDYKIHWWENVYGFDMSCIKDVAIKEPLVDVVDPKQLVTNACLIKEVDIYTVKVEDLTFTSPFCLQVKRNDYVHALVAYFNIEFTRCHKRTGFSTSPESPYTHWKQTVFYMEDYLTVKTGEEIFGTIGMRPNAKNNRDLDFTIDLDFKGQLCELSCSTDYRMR
rCAG bind conf – small molecules binding CAG repeat RNA – biochemical, fluorescence, confirmation; inhibition, % at 3 µM; shares compounds with rCAG RNA binder; 4,300 compounds, 70% hits; AID 652065, 2013; r(CAG) RNA repeat, TO-PRO-1 dye displacement fluorescence;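 active = inhibition above a per-plate cutoff, the mean inhibition of sample wells plus 3 SD, cut at about 35% in these data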;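 note: loss of TO-PRO-1 fluorescence as compound displaces dye from 1x1 AA loop RNA; 0% = DMSO only wells and 100% = 100 µM mitoxantrone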
dCAG dye counter – displacement of TO-PRO-1 from CAG DNA duplex, counter-screen for rCAG RNA repeat binder project, biochemical, fluorescence, TO-PRO-1 dye, d(CAG) DNA oligo; AID 652068, 2013; 4,300 compounds, 94% hits; shares compounds with rCAG RNA binder; inhibition, % at 3 µM; d(CAG) DNA oligo TO-PRO-1 dye displacement;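 active = inhibition above its plate's cutoff, the mean test-well inhibition plus 3 SD, cut at about 4.8% in these data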;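 note: 0% = DNA dye mix with DMSO and 100% = 100 µM mitoxantrone; hits displace the dye from DNA and so lower well fluorescence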
dCAG dye DR – inhibitors of DNA CAG/GTC TO-PRO-1 complex, dose response, counter-screen for rCAG RNA repeat binder project, biochemical, fluorescence, TO-PRO-1 dye; shares compounds with rCAG RNA binder; DNA CAG/GTC duplex TO-PRO-1 dye displacement fluorescence; IC50, µM; 250 compounds, 20% hits; AID 686960, 2013; in the data active = IC50 below about 10 µM
* marks the source's active call; other numbers are inactive results; i = inactive; x = no result shown. Shown are actives, neighbours in structure and some others; about 3.3% of the full set was active somewhere.

SMILES | HTRA1 inhibitor | mABHD4 FP | rCAG RNA binder | SIAE primary | PRMT1 FP inh | rCAG bind conf | dCAG dye counter | others
COc1cc(/C=C2/CCC/C(=C\c3cc(O)c(OC)c(Cl)c3)C2=O)cc(Cl)c1O | 2 | 1 | 38* | -6 | -1 | 30 | 10*
Cc1ccc(CNC(=O)c2ccccc2NS(=O)(=O)c2ccc(Cl)nc2)cc1 | -2 | -6 | 43* | 7 | 4 | 20 | 4
Cc1sc(NC(=O)C2CCCCC2C(=O)O)c(C(N)=O)c1-c1ccccc1 (stereo unspecified) | 0 | 3 | 15 | 9 | 3 | x | x
COc1ccc(-c2csc(NC(=O)c3ccccc3NS(=O)(=O)c3ccc(C)cc3)n2)cc1 | -50 | -32 | 85* | 1 | 2 | 95* | 82*
Cc1cccc(S(=O)(=O)Nc2ccc(-c3nc4ccc(C)cc4s3)cc2)c1 | -99 | -92 | 37* | 4 | -1 | 40* | 15*
Cc1cc(C)nc(/N=c2/ssnc2Cl)c1 | 9 | 3 | 0 | -1 | 7 | x | x
Nc1nc2c(c(=O)[nH]1)CN(Cc1ccccc1)CC2 | -6 | 3 | 3 | -5 | -3 | x | x
CCc1nnc(NS(=O)(=O)c2ccc(NC(=O)COc3ccc4ccccc4c3)cc2)s1 | -7 | -18 | 30 | 2 | -2 | x | x
CCCCNC(=O)C[C@H]1C[C@@]2(C(=O)OC)C(=C[C@H](COCc3ccccc3)O[C@@H]2C)N(Cc2ccc3c(c2)OCO3)C1=O | x | -2 | 2 | 3 | 2 | x | x
COc1ccc(-c2cc(=O)oc3cc(OC(C)C(=O)NC(Cc4c[nH]c5ccc(O)cc45)C(=O)O)ccc23)cc1 (stereo unspecified) | 4 | 8 | 44* | 4 | 6 | 43* | 13*
O=c1cc(-c2ccc([N+](=O)[O-])cc2)nc2cc(-c3ccc(F)cc3)[nH]n12 | 1 | 20 | 35* | 1 | 4 | 50* | 15*
Cc1cc(NCCc2c[nH]c3ccccc23)ccc1Nc1cccnc1 | x | 28 | 9 | 12 | 4 | x | x
O=C(N/N=C/c1ccc(O)c([N+](=O)[O-])c1)C1CC1(c1ccccc1)c1ccccc1 (stereo unspecified) | 6 | 19 | 50* | 2 | 3 | 50* | 19*
CC(=O)NS(=O)(=O)c1ccc(NC(=O)/C=C/c2cn(-c3ccccc3)nc2-c2ccccc2)cc1 | -105 | -98 | 87* | -107 | 1 | 86* | 66*
Fc1cccc2sc(Nc3nc4c(F)cccc4s3)nc12 | -8 | 2 | 58* | 0 | 0 | 60* | 24*
Cc1ccc(S(=O)(=O)Nc2ccc(-c3nc4ccc(C)cc4s3)cc2)cc1 | -49 | -19 | 35* | -8 | -5 | 28 | 12*
O=C(Nc1ccc(F)cc1)Nc1nnc(Cc2ccccc2)s1 | -6 | -7 | 42* | 1 | 0 | 14 | 15*
COc1cc(NS(=O)(=O)c2ccc(N/C=C\C(=O)c3ccc(OC)c(OC)c3)cc2)nc(OC)n1 | -3 | 2 | 35* | -4 | 1 | 46* | 14*
O=C(O)CSc1nc2sc3c(c2c(=O)n1-c1ccccc1)CCC3 | 0 | 1 | 6 | 3 | 6 | x | x
COc1ccc(-c2csc(NC(=O)CSc3nc4ccccc4c(=O)[nH]3)n2)cc1 | -39 | -28 | 38* | -32 | 3 | 57* | 22*
CCOc1cc(-c2c(C#N)c(=O)[nH]c3c2c(C)nn3-c2ccc(F)cc2)ccc1O | -10 | 7 | 48* | 0 | -1 | 27 | 6.6*
Cc1ccc(S(=O)(=O)Nc2ccccc2C(=O)Nc2ccc(S(=O)(=O)Nc3nccc(C)n3)cc2)cc1 | -7 | -6 | 59* | -3 | 0 | 55* | 24*
COC(=O)c1sc(N2C(=O)C(O)=C(C(=O)c3ccc(C)o3)C2c2cccs2)nc1C (stereo unspecified) | -6 | 1 | 48* | -8 | 15 | 48* | 17*
O=C(CSc1ccsc1[N+](=O)[O-])Nc1cccc(F)c1 | 4 | 10 | 35* | -1 | 2 | 19 | 12*
Cc1cccc(NC(=O)COc2ccc(/C=C\c3[nH]c(=O)[nH]c(=O)c3[N+](=O)[O-])cc2)c1 | -22 | -68 | 87* | -41 | 7 | 87* | 66*
SMILES | HTRA1 inhibitor | mABHD4 FP | rCAG RNA binder | SIAE primary | PRMT1 FP inh | rCAG bind conf | dCAG dye counter | others
O=C(O)c1ccc(NC(=O)c2cn(-c3ccccc3)nc2-c2ccc(Br)cc2)cc1 | -27 | -60 | 82* | -47 | 1 | 68* | 28*
O=c1c2cc(F)ccc2sn1-c1ccc(F)cc1 | 4 | x | x | x | x | x | x
N#CC1=C(S)N(c2ccccc2)C(c2ccc(-c3ccccc3Cl)o2)NC1=O (stereo unspecified) | -29 | -9 | 52* | -2 | 7 | 76* | 40*
Cc1ccc(S(=O)(=O)Oc2ccccc2/C=C2\SC(=O)NC2=O)cc1 | -4 | 1 | 42* | -4 | 1 | 30 | 7.4*
c1ccc(-c2nc3ccccc3nc2-c2ccc(CN3CCC(c4nc5ccccc5[nH]4)CC3)cc2)cc1 | x | 8 | 9 | -8 | 2 | x | x
CC(CCN1CCC(C(O)(c2ccccc2)c2ccccc2)CC1)Oc1ccc(C#N)cc1F (stereo unspecified) | x | -2 | 4 | 2 | -3 | x | x
C[C@@H]1COc2cc(Br)ccc2S(=O)(=O)N1Cc1cn(Cc2ccc(Br)cc2)nn1 | x | 5 | 7 | 0 | 0 | x | x
COc1cc(/C=C(\C#N)C(=O)Nc2cccc(C(=O)O)c2)ccc1OCc1ccc(F)cc1 | -2 | -5 | 20 | -16 | -1 | x | x
COc1cccc(C2C(C(=O)Nc3ccccc3)=C(C)N=c3s/c(=C/c4ccc(OCC(=O)O)cc4)c(=O)n32)c1 (stereo unspecified) | -25 | -56 | 72* | -27 | 30* | 82* | 50*
COc1cc(/C=N/NC(=O)c2nc(-c3ccccc3)n(-c3ccccc3)n2)ccc1O | -1 | 10 | 1 | 8 | -3 | x | x
Cc1ccc2nc(N3C(=O)C(O)=C(C(=O)c4ccco4)C3c3ccc(O)cc3)sc2c1 (stereo unspecified) | -28 | -7 | 67* | -28 | 21* | 50* | 16*
